Test results as given in ChEMBL document CHEMBL4706740, “Structure-Activity Study of Nitazoxanide Derivatives as Novel STAT3 Pathway Inhibitors” (ACS Med Chem Lett, 2021).
The source made the active and inactive calls. The rule behind the calls is not given here.

Legend:
HeLa [1] = test: Induction of cell cycle arrest in human HeLa cells assessed as accumulation at G2/M phase at 20 uM measured after 24 hrs by flow cytometry analysis (reference value: 11.81%); format: functional
HeLa [2] = test: Induction of apoptosis in human HeLa cells assessed as late apoptotic cells at 10 uM incubated for 24 hrs by Annexin V-FITC/PI staining based flow cytometry (reference value: 4.7%); format: functional
[3] = target: Signal transducer and activator of transcription 3 (Homo sapiens) (UniProt P40763); test: Inhibition of STAT3 in human HeLa cells assessed as decrease in phosphorylation of STAT3 at Tyr705 cells pretreated with Na3VO4 phosphatase inhibitor measured at 80 uM incubated for 1 hr by Western blot analysis; format: cell-based
How it was run: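 HeLa cells pretreated 15 min with 25 μM Na3VO4 (phosphatase inhibitor) before compound exposure. p-STAT3 (Tyr705) assessed by Western blot of total cell lysates with specific antibodies and compared with cells not given Na3VO4.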

[4] = target: Signal transducer and activator of transcription 3 (Homo sapiens) (UniProt P40763); test: Inhibition of STAT3 in human Hela cell lysate assessed as inhibition of protein and DNA interaction upto 100 uM cells preincubated 1 hr by electrophoretic mobility shift assay; format: subcellular; settings: dose microM <=100, time 1.0 hrs
HeLa [5] = test: Induction of apoptosis in human HeLa cells assessed as late apoptotic cells at 20 uM incubated for 24 hrs by Annexin V-FITC/PI staining based flow cytometry (reference value: 4.7%); format: functional
HL-60 = test: Antiproliferative activity against human HL60 cells assessed as cell growth inhibition measured after 48 hrs by MTT assay; format: functional, cell-based; settings: HL-60, 48 h
[6] = target: Signal transducer and activator of transcription 3 (Homo sapiens) (UniProt P40763); test: Inhibition of STAT3 in human HeLa cells assessed as decrease in phosphorylation of STAT3 at Tyr705 measured after 24 hrs by Western blot analysis; format: cell-based; settings: dose microM <=80, time […]
How it was run: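 HeLa cells exposed 24 h to a range of compound doses. Total cell lysates immunoblotted with specific antibodies for p-STAT3 (Tyr705), p-STAT3 (Ser727) and total STAT3.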

Chain of Signal transducer and activator of transcription 3 (Homo sapiens) (P40763 whole entry): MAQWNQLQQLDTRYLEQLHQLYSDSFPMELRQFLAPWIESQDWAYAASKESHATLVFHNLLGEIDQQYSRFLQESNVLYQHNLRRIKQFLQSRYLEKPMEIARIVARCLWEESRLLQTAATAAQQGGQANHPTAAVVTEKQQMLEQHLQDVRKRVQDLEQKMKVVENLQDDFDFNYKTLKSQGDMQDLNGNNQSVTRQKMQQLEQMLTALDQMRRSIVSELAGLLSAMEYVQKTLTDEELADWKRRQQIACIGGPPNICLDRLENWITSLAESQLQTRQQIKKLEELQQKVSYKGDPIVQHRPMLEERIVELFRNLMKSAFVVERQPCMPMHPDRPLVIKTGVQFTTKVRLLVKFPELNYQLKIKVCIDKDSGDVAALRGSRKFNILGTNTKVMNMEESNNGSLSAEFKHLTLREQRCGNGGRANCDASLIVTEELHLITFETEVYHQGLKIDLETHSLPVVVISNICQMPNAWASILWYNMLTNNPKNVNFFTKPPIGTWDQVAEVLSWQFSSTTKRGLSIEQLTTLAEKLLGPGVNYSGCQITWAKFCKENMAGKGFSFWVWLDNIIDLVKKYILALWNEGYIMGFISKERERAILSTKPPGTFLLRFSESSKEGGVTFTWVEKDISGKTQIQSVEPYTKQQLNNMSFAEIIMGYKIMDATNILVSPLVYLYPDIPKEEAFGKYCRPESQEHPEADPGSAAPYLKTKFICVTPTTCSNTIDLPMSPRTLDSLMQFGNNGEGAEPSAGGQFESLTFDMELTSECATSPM

## CC(=O)Oc1ccccc1C(=O)Nc1ncc([N+](=O)[O-])s1 [NITAZOXANIDE]
HeLa [1]
  Activity: 8.27%
HeLa [2]
  Activity: 5.32%
[3]
  inhibition: Active
[4]
  inhibition: inactive
HeLa [5]
  Activity: 11.4%
HL-60
  IC50: 20.1 µM
[6]
  inhibition: Dose-dependent effect
